Measurements pooled from the literature.
Target: Serine/threonine-protein kinase N2 (PKN2, Homo sapiens, UniProt Q16513)

`Cn1c2c(c3ccc(Cl)c(Cl)c31)C(C#N)C1(CCCC1)NC2=O` (centres unmarked) gave a ΔTm of 0 °C (thermal stability; DSF; 10 µM).
For `Cn1c(=O)n(-c2ccc(C(C)(C)C#N)cc2)c2c3cc(-c4cnc5ccccc5c4)ccc3ncc21`, the remaining activity was 74% (enzyme activity; inhibitor; 10 µM).
`Cn1c2c(c3ccc(Cl)c(Cl)c31)C(C#N)C(C)(C)NC2=O` (centres unmarked) gave a ΔTm of 1.3 °C (thermal stability; DSF; 10 µM).
The remaining activity of `COc1cc(Nc2cnc(C#N)c(O[C@H](C)CN(C)C)n2)ncc1-c1cnn(C)c1` is reported as 86% (enzyme activity; inhibitor; radiometric; 10 µM).
`CC1=C(C#N)[C@@H](c2ccc3[nH]nc(C)c3c2)C(C#N)=C(c2ccc(Cl)cc2)N1` has a remaining binding of 74.6% (cell-free assay; competition with immobilised ligand; 1 µM).
`Nc1ncnc2occ(-c3ccc(NC(=O)Nc4cc(C(F)(F)F)ccc4F)cc3)c12` gave a remaining signal of 58% (cell-free assay; inhibitor; 20 µM).
The activity vs control of `Cc1ccc(C(=O)NCc2ccsc2)cc1C#Cc1cn(C(C)C)c2ncnc(N)c12` is reported as 113% (enzyme activity; inhibitor; 1 µM).
The remaining signal of `O=C1Nc2ccc(Cl)cc2C1=Cc1cc(Cl)c(O)c(Cl)c1` is reported as 114% (cell-free assay; 0.5 µM).
For `CC(C)(C)C(=O)c1sc(NC2CCCCC2)nc1N`, the remaining activity was 95% (enzyme activity; inhibitor; 10 µM).
`CCCOc1ccc(OC)c(F)c1C(=O)c1ccc(C(=O)N[C@@H]2CNC[C@H]2NC(=O)c2ccc3[nH]ncc3c2)cc1` has a remaining activity of -1% (enzyme activity; inhibitor; 10 µM).
`Cc1ccc(C(=O)Nc2ccc(CN3CCN(C)CC3)c(C(F)(F)F)c2)cc1C#Cc1cnc2cccnn12` has a remaining activity of 99% (enzyme activity; inhibitor; 23.5 nM).
`CNCc1ccc(-c2cc(-c3nc(-c4ccc(S(=O)(=O)C(C)C)cc4)cnc3N)on2)cc1` has an inhibition of 59% (enzyme activity; inhibitor; 0.4 µM).
The inhibition of `CN(c1ncccc1CNc1nc(Nc2ccc3c(c2)CC(=O)N3)ncc1C(F)(F)F)S(C)(=O)=O` is reported as 47% (enzyme activity; inhibitor; 1 µM).
`COc1cc(-c2cc(-c3ccc(N4CCNCC4)cc3)cnc2C)cc(OC)c1OC` gave an inhibition of 4% (enzyme activity; inhibitor; 0.1 µM).
The remaining binding of `CCCOc1ccc([C@H]2[C@H](C(=O)O)[C@@H](c3ccc4c(c3)OCO4)CN2CC(=O)Nc2c(CC)cccc2CC)cc1` is reported as 100% (cell-free assay; competition with immobilised ligand; 1 µM).
`CCCCNc1ncc2c(-c3ccc(F)cc3)nn(C[C@H]3CC[C@H](N)CC3)c2n1` gave an inhibition of 2.9% (target engagement in cells; inhibitor; chemoproteomics; 20 mM).
With `CNC(=O)Nc1ccc2c(c1)CC[C@@]21OC(=O)N(CC(=O)N(Cc2ccc(F)cc2)[C@@H](C)C(F)(F)F)C1=O` the remaining binding was 97% (cell-free assay; competition with immobilised ligand; 1 µM).
`CCN1CCN(Cc2ccc(NC(=O)c3ccc(C)c(Oc4ccnc5[nH]ccc45)c3)cc2C(F)(F)F)CC1` gave an inhibition of -10.5% (target engagement in cells; inhibitor; chemoproteomics; Huh-7; 10 µM).
The remaining activity of `Cc1sc(C(=O)NC2COC2)cc1-n1cc(NC(=O)Nc2c(F)cccc2Cl)cn1` is reported as 87.1% (enzyme activity; inhibitor; 10 µM).
`COc1ccc2c(O[C@@H]3C[C@H]4C(=O)N[C@]5(C(=O)O)CC5/C=C\CCCCC[C@H](NC(=O)OC5CCCC5)C(=O)N4C3)cc(-c3csc(NC(=O)C(C)C)n3)nc2c1C` (some centres unmarked) has a remaining binding of 67% (cell-free assay; competition with immobilised ligand; 1 µM).
`CCN(CC)c1ccc(C2=NNC(=O)CC2C)cc1[N+](=O)[O-]` (centres unmarked) has a remaining activity of 94% (enzyme activity; inhibitor; 10 µM).
`CCCCN(CCCC)C(=O)CN1C[C@H](c2cc(OC)c3c(c2)OCO3)[C@@H](C(=O)O)[C@@H]1CC(C)(C)CCC` has a remaining binding of 100% (cell-free assay; competition with immobilised ligand; 1 µM).
The inhibition of `CNC(=O)c1cc(Oc2ccc(NC(=O)Nc3ccc(Cl)c(C(F)(F)F)c3)cc2)ccn1` is reported as 20% (enzyme activity; inhibitor; 10 µM).
With `Cc1ccc(NC(=O)c2ccc(CN3CCN(C)CC3)cc2)cc1Nc1nc(-c2cccnc2)cs1` the remaining signal was 108% (cell-free assay; 0.5 µM).
The remaining activity of `CC(C)(O)[C@H]1CC[C@H](Nc2ccc3ncc(-c4cccc(C(F)(F)F)c4)n3n2)CC1` is reported as 95.9% (enzyme activity; inhibitor; 1 µM).
For `c1cnn2ncc(-c3ccnc(N4CCC45COC5)n3)c2c1`, the remaining binding was 89% (binding; 1 µM).
The remaining binding of `O=C(Nc1cnc(Oc2ccc(F)cc2)nc1)N1CCc2ncccc2[C@@H]1c1ccc(F)cc1` is reported as 78% (cell-free assay; competition with immobilised ligand; 1 µM).
For `COc1cccc2c(NCc3ccccc3)nc(-n3c(N)nc4ccccc43)nc12`, the inhibition was -3.6% (target engagement in cells; inhibitor; chemoproteomics; 20 mM).
For `Cc1cc(-n2nc(Cc3cc(F)cc(C(F)(F)F)c3)nc2C)ccc1C(N)=O`, the remaining binding was 100% (cell-free assay; competition with immobilised ligand; 1 µM).
`Cc1ccc(Nc2nccc(N(C)c3ccc4c(C)n(C)nc4c3)n2)cc1S(N)(=O)=O` has an inhibition of 19% (enzyme activity; inhibitor; 0.3 µM).
The remaining activity of `FC(F)c1nc2ccccc2n1-c1nc(N2CCOCC2)nc(N2CCOCC2)n1` is reported as 82% (enzyme activity; inhibitor; 10 µM).
`CCN(CC)CCNC(=O)c1c(C)[nH]c(/C=C2\C(=O)Nc3ccc(F)cc32)c1C` has an inhibition of 69% (enzyme activity; inhibitor; 10 µM).
For `O=C1NC(=O)c2cc(Nc3ccc(F)cc3)c(Nc3ccc(F)cc3)cc21`, the remaining signal was 102% (cell-free assay; 0.5 µM).
The remaining binding of `CC(C)CC(=O)N1CCc2nc(-c3ccc(Br)cc3)nc(N(C)Cc3ccccc3)c2C1` is reported as 80% (cell-free assay; competition with immobilised ligand; 0.1 µM).
With `CC(C)(C)c1nc(-c2cccc(NS(=O)(=O)c3c(F)cccc3F)c2F)c(-c2ccnc(N)n2)s1` the remaining activity was 78% (enzyme activity; inhibitor; radiometric; 1 µM).
